In brackets after ≈: the same amount, converted by molar mass.
What was measured:
Assay type in all cases: functional
Staphylococcus aureus [1] = assay: Antibacterial activity against erythromycin-susceptible Staphylococcus aureus ATCC 25923 after 24 hrs by […]; settings: ATCC 25923, 24 h
Escherichia coli = assay: Antibacterial activity against penicillin-susceptible Escherichia coli ATCC 25922 incubated for 24 hrs by […]; settings: ATCC 25922, 24 h
Streptococcus pyogenes [2] = assay: Antibacterial activity against erythromycin-susceptible Streptococcus pyogenes after 24 hrs […]
Pseudomonas aeruginosa = assay: Antibacterial activity against penicillin-susceptible Pseudomonas aeruginosa ATCC 27853 incubated for 24 hrs by […]; settings: ATCC 27853, 24 h
Bacillus subtilis = assay: Antibacterial activity against erythromycin-susceptible Bacillus subtilis ATCC 9372 after 24 hrs by tube-dilution method; settings: ATCC 9372, 24 h
Procedure, shortened: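 MIC by standard NCCLS broth microdilution. Reference macrolides clarithromycin and azithromycin run alongside.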

Staphylococcus aureus [3] = assay: Antibacterial activity against methicillin-resistant Staphylococcus aureus ATCC 43300 after 24 hrs by tube-dilution method; settings: ATCC 43300, 24 h
Procedure, shortened: (§1)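 MIC determined by the NCCLS-recommended standard broth microdilution method against erythromycin-resistant S. pneumoniae strains (A22072 mef, B1 erm, AB11 erm plus mef) and methicillin-resistant S. aureus ATCC43300.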

Streptococcus pneumoniae [4] = assay: Antibacterial activity against erythromycin-resistant Streptococcus pneumoniae B1 harboring ermB gene after 24 hrs by tube-dilution method; settings: B1, 24 h; procedure, shortened: as §1
Streptococcus pneumoniae [5] = assay: Antibacterial activity against erythromycin-resistant Streptococcus pneumoniae A22072 harboring mefA gene after 24 hrs by […]; settings: A22072, 24 h
Streptococcus pneumoniae [6] = assay: Antibacterial activity against erythromycin-resistant Streptococcus pneumoniae AB11 harboring ermB and mefA genes after 24 hrs by tube-dilution method; settings: AB11, 24 h; procedure, shortened: as §1
Streptococcus pyogenes [7] = assay: Antibacterial activity against erythromycin-resistant Streptococcus pyogenes R1 after 24 hrs by tube-dilution method; settings: R1, 24 h
Streptococcus pneumoniae [8] = assay: Potency index, ratio of azithromycin MIC to compound MIC for erythromycin-resistant Streptococcus pneumoniae A22072 harboring mefA gene
Streptococcus pneumoniae [9] = assay: Potency index, ratio of clarithromycin MIC to compound MIC for erythromycin-resistant Streptococcus pneumoniae A22072 harboring mefA gene
Staphylococcus aureus [10] = assay: Potency index, ratio of azithromycin MIC to compound MIC for methicillin-resistant Staphylococcus aureus ATCC 43300
Staphylococcus aureus [11] = assay: Potency index, ratio of clarithromycin MIC to compound MIC for methicillin-resistant Staphylococcus aureus ATCC 43300

Structure (SMILES) | MIC (Staphylococcus aureus [1]) [µg/mL] | MIC (Escherichia coli) [µg/mL] | MIC (Streptococcus pyogenes [2]) [µg/mL] | MIC (Pseudomonas aeruginosa) [µg/mL] | MIC (Bacillus subtilis) [µg/mL] | MIC (Staphylococcus aureus [3]) [µg/mL] | MIC (Streptococcus pneumoniae [4]) [µg/mL] | MIC (Streptococcus pneumoniae [5]) [µg/mL] | MIC (Streptococcus pneumoniae [6]) [µg/mL] | MIC (Streptococcus pyogenes [7]) [µg/mL] | Ratio (Streptococcus pneumoniae [8]) | Ratio (Streptococcus pneumoniae [9]) | Ratio (Staphylococcus aureus [10]) | Ratio (Staphylococcus aureus [11])
CC[C@H]1OC(=O)[C@H](C)C(=O)[C@H](C)[C@@H](O[C@@H]2O[C@H](C)C[C@H](N(C)C)[C@H]2O)[C@](C)(OC)C[C@@H](C)C(=O)[C@H](C)[C@@H](OC(=O)NCCNC(=O)C#Cc2ccc(Cl)cc2)[C@]1(C)O | 8 (≈ 9.56 µM) | > 128 | 1 (≈ 1.2 µM) | > 128 | 2 (≈ 2.39 µM) | 64 (≈ 76.5 µM) | 128 (≈ 153 µM) | 2 (≈ 2.39 µM) | 64 (≈ 76.5 µM) | 128 (≈ 153 µM) | – | – | – | –
CC[C@H]1OC(=O)[C@H](C)C(=O)[C@H](C)[C@@H](O[C@@H]2O[C@H](C)C[C@H](N(C)C)[C@H]2O)[C@](C)(OC)C[C@@H](C)C(=O)[C@H](C)[C@@H](OC(=O)NCCNC(=O)C#Cc2ccc(Cl)cc2Cl)[C@]1(C)O | 16 (≈ 18.4 µM) | > 128 | 1 (≈ 1.15 µM) | > 128 | 1 (≈ 1.15 µM) | 128 (≈ 147 µM) | 128 (≈ 147 µM) | 2 (≈ 2.3 µM) | 128 (≈ 147 µM) | 128 (≈ 147 µM) | – | – | – | –
CC[C@H]1OC(=O)[C@H](C)C(=O)[C@H](C)[C@@H](O[C@@H]2O[C@H](C)C[C@H](N(C)C)[C@H]2O)[C@](C)(OC)C[C@@H](C)C(=O)[C@H](C)[C@@H](OC(=O)NCCNC(=O)C#Cc2ccc(F)cc2)[C@]1(C)O | 16 (≈ 19.5 µM) | > 128 | 1 (≈ 1.22 µM) | > 128 | 2 (≈ 2.44 µM) | 128 (≈ 156 µM) | 128 (≈ 156 µM) | 2 (≈ 2.44 µM) | 64 (≈ 78.1 µM) | > 128 | – | – | – | –
CC[C@H]1OC(=O)[C@H](C)C(=O)[C@H](C)[C@@H](O[C@@H]2O[C@H](C)C[C@H](N(C)C)[C@H]2O)[C@](C)(OC)C[C@@H](C)C(=O)/C(C)=C/[C@]1(C)O | > 128 | > 128 | > 16 | 64 (≈ 112 µM) | 128 (≈ 225 µM) | > 128 | > 128 | 64 (≈ 112 µM) | > 128 | > 128 | – | – | – | –
CC[C@H]1OC(=O)[C@H](C)[C@@H](OC(=O)Cc2cccnc2)[C@H](C)[C@@H](O[C@@H]2O[C@H](C)C[C@H](N(C)C)[C@H]2O)[C@](C)(OC)C[C@@H](C)C(=O)/C(C)=C/[C@]1(C)O | 1 (≈ 1.45 µM) | 128 (≈ 185 µM) | 0.25 (≈ 0.362 µM) | 128 (≈ 185 µM) | 1 (≈ 1.45 µM) | 128 (≈ 185 µM) | 32 (≈ 46.3 µM) | 1 (≈ 1.45 µM) | 16 (≈ 23.2 µM) | 128 (≈ 185 µM) | – | – | – | –
CC[C@H]1OC(=O)[C@H](C)[C@@H](OC(=O)Cc2cccnc2)[C@H](C)[C@@H](O[C@@H]2O[C@H](C)C[C@H](N(C)C)[C@H]2O)[C@](C)(OC)C[C@@H](C)C(=O)[C@H](C)[C@@H](OC(=O)NCCNC(=O)c2ccc([N+](=O)[O-])cc2)[C@]1(C)O | 1 (≈ 1.06 µM) | 64 (≈ 67.8 µM) | 0.03 (≈ 0.0318 µM) | 64 (≈ 67.8 µM) | 2 (≈ 2.12 µM) | 128 (≈ 136 µM) | 32 (≈ 33.9 µM) | 0.5 (≈ 0.53 µM) | 8 (≈ 8.47 µM) | > 128 | 8 | 4 | – | –
CC[C@H]1OC(=O)[C@H](C)[C@@H](OC(=O)Cc2cccnc2)[C@H](C)[C@@H](O[C@@H]2O[C@H](C)C[C@H](N(C)C)[C@H]2O)[C@](C)(OC)C[C@@H](C)C(=O)[C@H](C)[C@@H](OC(=O)NCCNC(=O)/C=C/c2ccc([N+](=O)[O-])cc2)[C@]1(C)O | 8 (≈ 8.25 µM) | 128 (≈ 132 µM) | 0.125 (≈ 0.129 µM) | 128 (≈ 132 µM) | 4 (≈ 4.12 µM) | 64 (≈ 66 µM) | 32 (≈ 33 µM) | 1 (≈ 1.03 µM) | 8 (≈ 8.25 µM) | > 128 | – | – | – | –
CC[C@H]1OC(=O)[C@H](C)[C@@H](OC(=O)Cc2cccnc2)[C@H](C)[C@@H](O[C@@H]2O[C@H](C)C[C@H](N(C)C)[C@H]2O)[C@](C)(OC)C[C@@H](C)C(=O)[C@H](C)[C@@H](OC(=O)NCCNC(=O)/C=C/c2ccco2)[C@]1(C)O | 16 (≈ 17.5 µM) | 128 (≈ 140 µM) | 0.125 (≈ 0.137 µM) | > 128 | 8 (≈ 8.74 µM) | 32 (≈ 35 µM) | 64 (≈ 69.9 µM) | 1 (≈ 1.09 µM) | 16 (≈ 17.5 µM) | > 128 | – | – | 4 | 4
CC[C@H]1OC(=O)[C@H](C)C(=O)[C@H](C)[C@@H](O[C@@H]2O[C@H](C)C[C@H](N(C)C)[C@H]2O)[C@](C)(OC)C[C@@H](C)C(=O)[C@H](C)[C@@H](OC(=O)NCCNC(=O)C#Cc2ccc(C)cc2)[C@]1(C)O | 8 (≈ 9.8 µM) | > 128 | 0.25 (≈ 0.306 µM) | 128 (≈ 157 µM) | 1 (≈ 1.23 µM) | 128 (≈ 157 µM) | 128 (≈ 157 µM) | 0.5 (≈ 0.613 µM) | 64 (≈ 78.4 µM) | > 128 | 8 | 4 | – | –
CC[C@H]1OC(=O)[C@H](C)[C@@H](OC(=O)Cc2cccnc2)[C@H](C)[C@@H](O[C@@H]2O[C@H](C)C[C@H](N(C)C)[C@H]2O)[C@](C)(OC)C[C@@H](C)C(=O)[C@H](C)[C@@H](OC(=O)NCCNC(=O)C#Cc2ccc(C)cc2)[C@]1(C)O | 8 (≈ 8.54 µM) | > 128 | 0.25 (≈ 0.267 µM) | > 128 | 2 (≈ 2.13 µM) | 128 (≈ 137 µM) | 64 (≈ 68.3 µM) | 1 (≈ 1.07 µM) | 32 (≈ 34.1 µM) | > 128 | – | – | – | –
CC[C@H]1OC(=O)[C@H](C)C(=O)[C@H](C)[C@@H](O[C@@H]2O[C@H](C)C[C@H](N(C)C)[C@H]2O)[C@](C)(OC)C[C@@H](C)C(=O)[C@H](C)[C@@H](OC(=O)NCCNC(=O)C#Cc2ccccc2)[C@]1(C)O | 32 (≈ 39.9 µM) | > 128 | 2 (≈ 2.49 µM) | > 128 | 4 (≈ 4.99 µM) | 128 (≈ 160 µM) | 128 (≈ 160 µM) | 4 (≈ 4.99 µM) | 128 (≈ 160 µM) | > 128 | – | – | – | –
CC[C@H]1OC(=O)[C@H](C)C(=O)[C@H](C)[C@@H](O[C@@H]2O[C@H](C)C[C@H](N(C)C)[C@H]2O)[C@](C)(OC)C[C@@H](C)C(=O)[C@H](C)[C@@H](OC(=O)NCCNC(=O)C#Cc2ccc(Br)cc2)[C@]1(C)O | 8 (≈ 9.08 µM) | 128 (≈ 145 µM) | 1 (≈ 1.14 µM) | > 128 | 1 (≈ 1.14 µM) | 16 (≈ 18.2 µM) | 128 (≈ 145 µM) | 2 (≈ 2.27 µM) | 32 (≈ 36.3 µM) | 64 (≈ 72.7 µM) | – | – | 8 | 8
CC[C@H]1OC(=O)[C@H](C)C(=O)[C@H](C)[C@@H](O[C@@H]2O[C@H](C)C[C@H](N(C)C)[C@H]2O)[C@](C)(OC)C[C@@H](C)C(=O)[C@H](C)[C@@H](OC(=O)NCCNC(=O)C#Cc2cccc3ccccc23)[C@]1(C)O | 16 (≈ 18.8 µM) | > 128 | 0.5 (≈ 0.587 µM) | > 128 | 1 (≈ 1.17 µM) | 64 (≈ 75.1 µM) | 128 (≈ 150 µM) | 1 (≈ 1.17 µM) | 128 (≈ 150 µM) | 64 (≈ 75.1 µM) | – | – | – | –
CC[C@H]1OC(=O)[C@H](C)C(=O)[C@H](C)[C@@H](O[C@@H]2O[C@H](C)C[C@H](N(C)C)[C@H]2O)[C@](C)(OC)C[C@@H](C)C(=O)[C@H](C)[C@@H](OC(=O)NCCNC(=O)C#Cc2ccccc2Cl)[C@]1(C)O | 16 (≈ 19.1 µM) | > 128 | 1 (≈ 1.2 µM) | > 128 | 4 (≈ 4.78 µM) | 128 (≈ 153 µM) | 128 (≈ 153 µM) | 2 (≈ 2.39 µM) | 128 (≈ 153 µM) | > 128 | – | – | – | –
CC[C@H]1OC(=O)[C@H](C)[C@@H](O[C@H]2C[C@@](C)(OC)[C@@H](O)[C@H](C)O2)[C@H](C)[C@@H](O[C@@H]2O[C@H](C)C[C@H](N(C)C)[C@H]2O)[C@](C)(O)C[C@@H](C)CN(C)[C@H](C)[C@@H](O)[C@]1(C)O [AZITHROMYCIN] | 0.25 (≈ 0.334 µM) | 16 (≈ 21.4 µM) | 0.03 (≈ 0.0401 µM) | 16 (≈ 21.4 µM) | 0.25 (≈ 0.334 µM) | > 128 | > 128 | 4 (≈ 5.34 µM) | > 128 | > 128 | – | – | – | –
CC[C@H]1OC(=O)[C@H](C)[C@@H](O[C@H]2C[C@@](C)(OC)[C@@H](O)[C@H](C)O2)[C@H](C)[C@@H](O[C@@H]2O[C@H](C)C[C@H](N(C)C)[C@H]2O)[C@](C)(OC)C[C@@H](C)C(=O)[C@H](C)[C@@H](O)[C@]1(C)O [CLARITHROMYCIN] | 0.25 (≈ 0.334 µM) | 64 (≈ 85.6 µM) | 0.03 (≈ 0.0401 µM) | 64 (≈ 85.6 µM) | 0.25 (≈ 0.334 µM) | > 128 | > 128 | 2 (≈ 2.67 µM) | 128 (≈ 171 µM) | > 128 | – | – | – | –

Source: ChEMBL document CHEMBL4118255, “Synthesis and antibacterial evaluation of novel 11-O-aralkylcarbamoyl-3-O-descladinosylclarithromycin derivatives” (2018)
